Data: ChEMBL document CHEMBL1138454, “Synthesis and SAR of tolylamine 5-HT6 antagonists” (Bioorg Med Chem Lett, 2009)
Activity calls are given as the source filed them. The calls are words filed in the database; no cut-off is given here.

Experiments:
[1] = Volume of distribution at steady state in rat; format: ADME, organism-based; conditions: in vivo, read-out: Vdss
[2] = molecular target: 5-hydroxytryptamine receptor 6 (Rattus norvegicus) (UniProt P31388); assay: Antagonist activity at rat recombinant 5HT6 receptor assessed as inhibition of 5-HT-stimulated cAMP level by ELISA; format: functional
Method in brief: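 Cells expressing recombinant rat 5-HT6 receptor were stimulated with 5-HT. Inhibition of the 5-HT-stimulated cAMP accumulation was read by ELISA and expressed as a Kb.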

[3] = molecular target: T1, 5-hydroxytryptamine receptor 2C (Homo sapiens, UniProt P28335); assay: Binding affinity to 5HT2C receptor
T1 sequence (P28335 whole entry): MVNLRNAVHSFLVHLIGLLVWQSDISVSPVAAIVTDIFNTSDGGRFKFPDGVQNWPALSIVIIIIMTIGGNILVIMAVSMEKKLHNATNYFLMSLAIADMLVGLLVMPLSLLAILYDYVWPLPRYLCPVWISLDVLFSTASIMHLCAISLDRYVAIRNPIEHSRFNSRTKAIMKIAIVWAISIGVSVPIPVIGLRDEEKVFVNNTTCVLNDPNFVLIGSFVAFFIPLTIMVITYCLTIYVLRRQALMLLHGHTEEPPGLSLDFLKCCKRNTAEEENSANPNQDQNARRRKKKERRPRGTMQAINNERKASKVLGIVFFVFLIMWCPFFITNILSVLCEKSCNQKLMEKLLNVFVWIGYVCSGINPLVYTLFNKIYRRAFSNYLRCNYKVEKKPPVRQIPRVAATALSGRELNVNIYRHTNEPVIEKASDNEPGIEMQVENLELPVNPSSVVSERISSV

[4] = Clearance in rat; format: ADME, organism-based; conditions: in vivo
Rattus norvegicus [5] = assay: Reversal of natural forgetting activity in rat assessed as novel object recognition at 3 mg/kg, ip after 24 hrs; format: functional, organism-based; parameters: dose 3 mg/kg
[6] = molecular target: 5-hydroxytryptamine receptor 6 (Rattus norvegicus) (UniProt P31388); assay: Agonist activity at rat recombinant 5HT6 receptor assessed as increase in 5-HT-stimulated cAMP level at 1 uM by ELISA; format: functional
Method in brief: (§1)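 cAMP accumulation measured by ELISA in cells expressing recombinant rat 5-HT6 receptor. Compound tested alone, without 5-HT, at 1, 3 and 10 µM to look for stimulation. 5-HT used as the stimulating reference.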

[7] = molecular target: T2, 5-hydroxytryptamine receptor 1A (Homo sapiens, UniProt P08908); assay: Binding affinity to 5HT1A receptor
T2 sequence (P08908 whole entry): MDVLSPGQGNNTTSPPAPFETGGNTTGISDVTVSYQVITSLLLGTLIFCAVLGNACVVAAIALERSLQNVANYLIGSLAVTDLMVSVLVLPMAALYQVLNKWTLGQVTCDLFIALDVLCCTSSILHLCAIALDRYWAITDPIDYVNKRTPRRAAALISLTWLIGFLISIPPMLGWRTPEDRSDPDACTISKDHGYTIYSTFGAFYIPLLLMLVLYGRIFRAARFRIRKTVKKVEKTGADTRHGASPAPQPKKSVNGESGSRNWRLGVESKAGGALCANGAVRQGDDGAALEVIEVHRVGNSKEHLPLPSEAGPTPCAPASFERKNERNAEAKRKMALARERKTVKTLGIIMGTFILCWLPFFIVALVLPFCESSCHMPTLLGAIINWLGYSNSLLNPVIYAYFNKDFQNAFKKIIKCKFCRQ

[8] = Bioavailability in rat; format: ADME, organism-based; conditions: in vivo
Rattus norvegicus [9] = assay: Reversal of natural forgetting activity in rat assessed as novel object recognition at 10 mg/kg, ip after 24 hrs; format: functional, organism-based; parameters: dose 10 mg/kg
[10] = Half life in po dosed rat plasma; format: ADME, organism-based
Method in brief: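 Rat pharmacokinetics; plasma half-life derived from the PO dosing arm.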

[11] = molecular target: 5-hydroxytryptamine receptor 6 (Rattus norvegicus) (UniProt P31388); assay: Agonist activity at rat recombinant 5HT6 receptor assessed as increase in 5-HT-stimulated cAMP level at 10 uM by ELISA; format: functional; method in brief: as §1
[12] = molecular target: 5-hydroxytryptamine receptor 2A (Homo sapiens, UniProt P28223); assay: Binding affinity to 5HT2A receptor
Rattus norvegicus [13] = assay: Reversal of natural forgetting activity in rat assessed as familiar object recognition at 3 mg/kg, ip after 24 hrs; format: functional, organism-based; parameters: dose 3 mg/kg
Rattus norvegicus [14] = assay: Reversal of natural forgetting activity in rat assessed as familiar object recognition at 10 mg/kg, ip after 24 hrs; format: functional, organism-based; parameters: dose 10 mg/kg
[15] = molecular target: 5-hydroxytryptamine receptor 6 (Rattus norvegicus) (UniProt P31388); assay: Agonist activity at rat recombinant 5HT6 receptor assessed as increase in 5-HT-stimulated cAMP level at 3 uM by ELISA; format: functional; method in brief: as §1
[16] = Ratio of drug level in rat brain to plasma; conditions: brain and plasma

5-hydroxytryptamine receptor 6 (Rattus norvegicus), sequence (P31388 whole entry): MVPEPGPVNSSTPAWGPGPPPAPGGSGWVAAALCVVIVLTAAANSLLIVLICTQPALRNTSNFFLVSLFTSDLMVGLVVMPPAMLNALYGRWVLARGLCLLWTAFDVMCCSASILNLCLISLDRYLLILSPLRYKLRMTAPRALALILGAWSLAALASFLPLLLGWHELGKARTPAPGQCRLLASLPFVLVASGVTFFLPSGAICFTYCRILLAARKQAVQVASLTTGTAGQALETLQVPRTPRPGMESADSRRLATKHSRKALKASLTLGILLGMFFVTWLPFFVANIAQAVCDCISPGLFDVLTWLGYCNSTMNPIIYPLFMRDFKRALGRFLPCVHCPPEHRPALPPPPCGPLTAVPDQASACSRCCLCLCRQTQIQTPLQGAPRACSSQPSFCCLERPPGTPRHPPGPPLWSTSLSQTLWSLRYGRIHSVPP
5-hydroxytryptamine receptor 2A, sequence (P28223 whole entry): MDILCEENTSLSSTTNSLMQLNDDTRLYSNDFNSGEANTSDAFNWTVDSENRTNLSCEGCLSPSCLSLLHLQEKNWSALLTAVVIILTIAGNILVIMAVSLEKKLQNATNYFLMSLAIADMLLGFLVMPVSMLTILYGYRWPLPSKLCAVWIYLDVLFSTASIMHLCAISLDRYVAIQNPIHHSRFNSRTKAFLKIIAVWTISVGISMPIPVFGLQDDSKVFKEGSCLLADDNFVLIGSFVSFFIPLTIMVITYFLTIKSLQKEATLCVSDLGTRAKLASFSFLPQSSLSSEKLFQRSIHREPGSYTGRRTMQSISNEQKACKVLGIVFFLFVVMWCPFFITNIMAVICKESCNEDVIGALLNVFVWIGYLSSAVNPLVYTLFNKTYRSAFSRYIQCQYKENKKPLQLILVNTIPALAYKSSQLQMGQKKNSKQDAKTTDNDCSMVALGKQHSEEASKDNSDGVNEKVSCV

## Cc1c(O[C@@H](C)c2cccc(F)c2)cccc1C1CCNCC1
[1]
  Vd: 12 L/kg
[2]
  Kb: 0.153 µM
[3]
  IC50: > 1 µM
[4]
  clearance: 66 mL/min/kg
Rattus norvegicus [5]
  Activity: Active
[6]
  Activity: inactive
[7]
  IC50: > 1 µM
[8]
  bioavailability: 90%
Rattus norvegicus [9]
  Activity: Active
[10]
  half-life: 5.9 h
[11]
  Activity: inactive
[12]
  IC50: > 1 µM
Rattus norvegicus [13]
  Activity: Active
Rattus norvegicus [14]
  Activity: Active
[15]
  Activity: inactive
[16]
  Kp: 23
